Results on three compounds are retold here after BindingDB's records for doi:10.1016/j.ejmech.2021.113996 (The University of Michigan Medical School, 2022).

Usually IC50 stands for the concentration needed to halve the response being measured. A high value points to a need for much substance.

For test [1], the target named is Phosphatidylinositol 4,5-bisphosphate 3-kinase catalytic subunit beta isoform (Homo sapiens, UniProt P42338). Put plainly: Inhibition of human PI3Kbeta by TR-FRET based Adapta assay. The gist of the method: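 Purified human PI3K isoforms α, β, γ and δ assayed by fluorescence-based Adapta TR-FRET lipid kinase assay (outsourced). Inhibitor range 0.1 nM–10 μM. IC₅₀ is the mean ± SEM of three experiments, each run in duplicate.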

In test [2] the target is Phosphatidylinositol 4,5-bisphosphate 3-kinase catalytic subunit alpha isoform (Homo sapiens, UniProt P42336). The test is described as follows: Inhibition of human PI3Kalpha by TR-FRET based Adapta assay. (In general: TR-FRET usually uses a lanthanide donor and a delayed reading to cut background.)
The target of test [3] is T1, Phosphatidylinositol 4,5-bisphosphate 3-kinase catalytic subunit delta isoform (Homo sapiens, UniProt O00329).
T1 sequence (O00329 whole entry): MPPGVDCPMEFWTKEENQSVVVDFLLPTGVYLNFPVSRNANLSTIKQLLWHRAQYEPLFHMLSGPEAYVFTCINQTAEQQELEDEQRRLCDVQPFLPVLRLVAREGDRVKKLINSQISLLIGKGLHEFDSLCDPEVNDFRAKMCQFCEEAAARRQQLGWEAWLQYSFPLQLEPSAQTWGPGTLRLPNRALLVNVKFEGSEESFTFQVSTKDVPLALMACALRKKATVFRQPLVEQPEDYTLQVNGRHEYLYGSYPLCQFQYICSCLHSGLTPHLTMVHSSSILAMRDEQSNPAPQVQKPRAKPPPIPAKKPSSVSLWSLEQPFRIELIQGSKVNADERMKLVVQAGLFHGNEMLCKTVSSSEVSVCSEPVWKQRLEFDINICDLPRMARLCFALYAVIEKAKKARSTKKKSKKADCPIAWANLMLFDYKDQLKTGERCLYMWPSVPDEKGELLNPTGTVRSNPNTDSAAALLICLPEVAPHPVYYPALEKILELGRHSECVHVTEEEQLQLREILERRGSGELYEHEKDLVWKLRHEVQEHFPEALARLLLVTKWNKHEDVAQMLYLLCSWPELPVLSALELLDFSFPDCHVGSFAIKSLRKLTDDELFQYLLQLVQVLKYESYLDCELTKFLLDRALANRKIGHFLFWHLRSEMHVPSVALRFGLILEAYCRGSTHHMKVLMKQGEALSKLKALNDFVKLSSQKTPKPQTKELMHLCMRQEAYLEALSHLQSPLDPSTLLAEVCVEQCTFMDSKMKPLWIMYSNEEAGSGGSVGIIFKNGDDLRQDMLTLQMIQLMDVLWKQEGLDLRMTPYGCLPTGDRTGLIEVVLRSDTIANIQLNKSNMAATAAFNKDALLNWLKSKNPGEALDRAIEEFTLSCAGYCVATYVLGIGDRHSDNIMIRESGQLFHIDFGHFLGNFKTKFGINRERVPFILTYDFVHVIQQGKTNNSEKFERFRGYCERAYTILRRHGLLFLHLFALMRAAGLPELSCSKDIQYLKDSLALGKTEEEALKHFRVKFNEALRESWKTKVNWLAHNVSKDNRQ
Put plainly: Inhibition of human PI3Kdelta by TR-FRET based Adapta assay.

For test [4], the target named is Phosphatidylinositol 4,5-bisphosphate 3-kinase catalytic subunit gamma isoform (Homo sapiens, UniProt P48736). The test is described as follows: Inhibition of human PI3Kgamma by TR-FRET based Adapta assay.
Phosphatidylinositol 4,5-bisphosphate 3-kinase catalytic subunit gamma isoform, sequence (P48736 whole entry, canonical isoform): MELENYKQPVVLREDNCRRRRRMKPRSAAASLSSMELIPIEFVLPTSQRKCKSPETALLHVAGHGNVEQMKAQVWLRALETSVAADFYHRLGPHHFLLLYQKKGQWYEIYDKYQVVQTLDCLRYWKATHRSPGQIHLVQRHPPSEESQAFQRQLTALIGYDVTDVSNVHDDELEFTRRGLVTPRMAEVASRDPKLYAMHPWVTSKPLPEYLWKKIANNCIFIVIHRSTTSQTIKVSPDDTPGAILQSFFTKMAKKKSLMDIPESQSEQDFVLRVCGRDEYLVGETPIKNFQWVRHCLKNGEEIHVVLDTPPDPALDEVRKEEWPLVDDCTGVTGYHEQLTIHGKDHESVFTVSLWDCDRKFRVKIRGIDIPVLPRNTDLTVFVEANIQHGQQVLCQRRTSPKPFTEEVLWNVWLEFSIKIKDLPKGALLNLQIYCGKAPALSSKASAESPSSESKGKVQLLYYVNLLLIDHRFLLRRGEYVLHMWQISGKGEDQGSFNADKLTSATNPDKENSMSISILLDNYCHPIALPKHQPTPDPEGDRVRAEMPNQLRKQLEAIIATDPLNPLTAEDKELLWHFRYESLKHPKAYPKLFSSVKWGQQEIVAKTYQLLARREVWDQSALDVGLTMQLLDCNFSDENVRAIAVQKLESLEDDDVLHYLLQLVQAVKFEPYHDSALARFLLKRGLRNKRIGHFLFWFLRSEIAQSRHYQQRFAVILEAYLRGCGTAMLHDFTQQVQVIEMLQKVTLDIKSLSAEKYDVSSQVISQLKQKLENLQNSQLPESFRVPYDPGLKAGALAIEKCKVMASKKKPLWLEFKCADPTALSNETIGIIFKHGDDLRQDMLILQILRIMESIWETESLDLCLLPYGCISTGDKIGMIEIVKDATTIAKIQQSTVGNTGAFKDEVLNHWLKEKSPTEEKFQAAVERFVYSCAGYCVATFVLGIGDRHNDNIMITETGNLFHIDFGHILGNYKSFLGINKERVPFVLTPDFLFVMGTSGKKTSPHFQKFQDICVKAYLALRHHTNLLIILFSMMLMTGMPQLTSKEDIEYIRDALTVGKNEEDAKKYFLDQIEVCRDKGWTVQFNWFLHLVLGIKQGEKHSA

Phosphatidylinositol 4,5-bisphosphate 3-kinase catalytic subunit alpha isoform, sequence (P42336 whole entry, canonical isoform): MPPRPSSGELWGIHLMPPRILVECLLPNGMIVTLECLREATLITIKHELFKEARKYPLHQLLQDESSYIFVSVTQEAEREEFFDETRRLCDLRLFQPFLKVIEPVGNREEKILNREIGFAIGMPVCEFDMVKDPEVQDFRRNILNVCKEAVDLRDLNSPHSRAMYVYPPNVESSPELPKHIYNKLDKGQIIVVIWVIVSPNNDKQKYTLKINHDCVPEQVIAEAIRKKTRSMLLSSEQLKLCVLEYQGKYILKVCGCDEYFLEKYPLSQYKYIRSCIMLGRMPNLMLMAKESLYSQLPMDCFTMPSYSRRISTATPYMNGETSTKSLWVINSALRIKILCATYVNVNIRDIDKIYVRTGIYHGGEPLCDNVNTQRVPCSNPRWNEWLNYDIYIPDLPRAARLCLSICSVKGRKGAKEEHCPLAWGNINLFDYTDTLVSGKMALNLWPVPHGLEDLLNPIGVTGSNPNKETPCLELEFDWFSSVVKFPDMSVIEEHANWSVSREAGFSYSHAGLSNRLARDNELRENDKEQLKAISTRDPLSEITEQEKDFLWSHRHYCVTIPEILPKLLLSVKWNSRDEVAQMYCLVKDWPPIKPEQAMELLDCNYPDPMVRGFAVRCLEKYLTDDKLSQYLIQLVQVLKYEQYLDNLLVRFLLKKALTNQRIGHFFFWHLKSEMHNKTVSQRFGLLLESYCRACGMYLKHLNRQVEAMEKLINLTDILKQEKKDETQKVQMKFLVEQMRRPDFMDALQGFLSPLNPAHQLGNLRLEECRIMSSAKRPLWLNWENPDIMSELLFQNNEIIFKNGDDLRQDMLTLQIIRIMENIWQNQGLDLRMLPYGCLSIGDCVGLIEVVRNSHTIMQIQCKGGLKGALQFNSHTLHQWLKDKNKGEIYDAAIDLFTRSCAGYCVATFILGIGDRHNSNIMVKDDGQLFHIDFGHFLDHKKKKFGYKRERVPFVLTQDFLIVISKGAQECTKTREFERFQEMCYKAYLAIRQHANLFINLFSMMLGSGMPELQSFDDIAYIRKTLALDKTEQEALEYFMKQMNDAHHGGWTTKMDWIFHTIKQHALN
Phosphatidylinositol 4,5-bisphosphate 3-kinase catalytic subunit beta isoform, sequence (P42338 whole entry, canonical isoform): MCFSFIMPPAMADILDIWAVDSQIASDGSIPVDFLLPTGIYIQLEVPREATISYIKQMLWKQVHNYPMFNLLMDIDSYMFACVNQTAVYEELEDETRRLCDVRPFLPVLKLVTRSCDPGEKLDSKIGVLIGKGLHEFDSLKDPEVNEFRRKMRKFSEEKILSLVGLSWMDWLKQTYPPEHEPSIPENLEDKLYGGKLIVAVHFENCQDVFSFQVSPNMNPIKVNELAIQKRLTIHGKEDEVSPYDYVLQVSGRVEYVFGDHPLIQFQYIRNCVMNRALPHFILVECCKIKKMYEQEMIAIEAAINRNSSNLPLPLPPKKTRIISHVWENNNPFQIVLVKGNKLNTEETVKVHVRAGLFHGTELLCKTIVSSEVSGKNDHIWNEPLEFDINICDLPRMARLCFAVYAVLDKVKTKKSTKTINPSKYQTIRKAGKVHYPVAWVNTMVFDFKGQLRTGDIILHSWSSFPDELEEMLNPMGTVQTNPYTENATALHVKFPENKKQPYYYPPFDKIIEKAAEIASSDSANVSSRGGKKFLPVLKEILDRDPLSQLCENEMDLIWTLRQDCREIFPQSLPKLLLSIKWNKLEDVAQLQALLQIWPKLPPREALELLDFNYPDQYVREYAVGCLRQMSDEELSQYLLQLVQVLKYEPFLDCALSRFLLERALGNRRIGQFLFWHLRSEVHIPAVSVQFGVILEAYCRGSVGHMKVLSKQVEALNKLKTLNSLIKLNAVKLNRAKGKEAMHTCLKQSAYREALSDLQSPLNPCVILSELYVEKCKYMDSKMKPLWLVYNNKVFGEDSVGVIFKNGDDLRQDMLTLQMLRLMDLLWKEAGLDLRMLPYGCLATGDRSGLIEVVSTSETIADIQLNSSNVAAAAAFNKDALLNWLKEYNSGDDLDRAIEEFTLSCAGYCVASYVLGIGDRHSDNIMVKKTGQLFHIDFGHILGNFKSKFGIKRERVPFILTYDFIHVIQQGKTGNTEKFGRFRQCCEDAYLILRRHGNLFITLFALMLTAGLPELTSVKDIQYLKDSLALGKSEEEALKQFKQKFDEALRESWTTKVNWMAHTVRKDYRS

As for `CNCCN(CCO)c1nc(N2CCOCC2)nc(-n2c(C(F)F)nc3ccccc32)n1`, the IC50 in test [1] came to 627 nM; in test [2], 148 nM; in test [3], 47 nM; in test [4], 869 nM.
On to `CC(=O)N1CCN(c2nc(N3CCOCC3)nc(-n3c(C(F)F)nc4ccccc43)n2)CC1`, for which the IC50 amounted to 8.2 nM in test [2] and 2.9 nM in test [3].
Taken in the same sequence, the figures for `FC(F)c1nc2ccccc2n1-c1nc(N2CCNCC2)nc(N2CCOCC2)n1` were 180 nM and 142 nM.
